Reference: publication PMC10979821 (Current pharmaceutical design, 2023)
Entries after “also recorded” stand apart in the source; their conditions may differ. Read-outs that look alike come from different tables or passages of the source.

Assays:
[1] = Serum pharmacokinetics of THC and metabolites after inhaled or i.p. THC; type: in vivo, female Sprague Dawley rats
[2] = cited from earlier work
[3] = cited from earlier work; remark: listed apart in the source
[4] = system: female Sprague Dawley rats; experiment: Locomotor activity in OpenField arena after i.p. or inhaled THC; type: in vivo, rat; details: for vertical plane entries (rearing), total: 45 minute session
Outline: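 Separate cohort of adult female rats (n=15): habituation session, then five vehicle or THC days, each 3 days apart. Dosing was 2 mg/kg i.p., or 10 min vapour exposure (0.25 mL of 40 or 160 mg/mL; 0.19 or 0.76 mg/kg). Rats entered the arena immediately for 45 min, n=10–15 per group. Analysis: two-way RM ANOVA (time × treatment), Sidak or Tukey post hoc.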

rodents = details: i.p. injected THC; cited from earlier work
[5] = 0.19 mg/kg vaporized/inhaled THC (0.25 mL of 40 mg/mL, 10 min exposure), serum
[6] = 0.76 mg/kg vaporized/inhaled THC (0.25 mL of 160 mg/mL, 10 min exposure), serum
[7] = 2 mg/kg THC i.p., serum, female Sprague Dawley rats
[8] = female, Sprague Dawley, rat, serum, inhaled or intranasal, 0.19 mg/kg
[9] = female, Sprague Dawley, rat, serum, inhaled or intranasal, 0.76 mg/kg
[10] = female, Sprague Dawley, rat, serum, ip, 2 mg/kg

Q: Which Tmax ([1]; 0.19 mg/kg vaporized THC, time after conclusion of inhalation) does the source give for “11-hydroxy-delta-9-tetrahydrocannabinol [11-OH-THC]” here?
A: The Tmax was 5 min.

Q: What about the “Cmax (maximum serum concentration)” value [1, 5] of the same compound?
A: Its value is 0.0144 ± 0.0014 µg/mL.

Q: What about the Tmax ([1]; 0.76 mg/kg vaporized THC, time after conclusion of inhalation) of the same compound?
A: Its Tmax is 5 min.

Q: And the “Cmax (maximum serum concentration)” value [1, 6]?
A: The value was 0.0356 ± 0.0074 µg/mL.

Q: What about the “Cmax (maximum serum concentration)” value [1, 7] of the same compound?
A: The value was 0.0842 ± 0.0193 µg/mL.

Q: And the Tmax ([1]; 2 mg/kg THC i.p., time post-injection)?
A: The Tmax was 20 min.

Q: And the “metabolite level relative to THC” value ([2]; human, acute inhalation, % of THC)?
A: The value was “up to 30%”.

Q: Which “time of peak THC brain levels” value ([3]; after THC inhalation in males, ref 35 (Hložek et al.)) does the source give for `CCCCCc1cc(O)c2c(c1)OC(C)(C)[C@@H]1CCC(C)=C[C@@H]21` [THC, delta-9-tetrahydrocannabinol] here?
A: The value was 15 min.

Q: What about the “mean Cmax levels of THC” value ([3]; female Sprague Dawley rats, 5 minutes post-30 minute inhalation of 200 mg/mL THC) of the same compound?
A: The value was 0.303 µg/mL.

Q: And the “time of peak THC brain levels” value ([3]; ref 26 (Baglot et al.))?
A: Its value is 30 min.

Q: What about the “vertical plane entries (rearing), total” value ([4]; 0.19 mg/kg INH THC vs vehicle) of the same compound?
A: The value was “Significantly reduced; also recorded: significantly decreased; also recorded: reduced rearing activity”.

Q: And the floor plane distance ([4]; 0.76 mg/kg inhaled THC vs vehicle, at 20 minutes)?
A: The floor plane distance was “significantly higher; also recorded: slightly heightened locomotion”.

Q: What about the “horizontal distance traveled or altered thigmotaxis” value ([4]; 0.76 mg/kg inhaled THC, over a 45-minute period) of the same compound?
A: Its value is “minimal effect”.

Q: And the center distance travelled ([4]; 0.76 mg/kg vaporized THC vs vehicle, at 20 minutes)?
A: The center distance travelled was “significantly higher; also recorded: increased center distance travelled”.

Q: What about the “vertical plane entries (rearing), total” value ([4]; 2 mg/kg i.p. THC vs vehicle) of the same compound?
A: Its value is “Significantly reduced; also recorded: significant reduction; also recorded: reduced rearing activity”.

Q: And the “margin distance, post-hoc comparisons” value ([4]; vaporized THC 0.19 or 0.76 mg/kg vs vehicle)?
A: Its value is “no significant post-hoc comparisons”.

Q: What about the “Vss (volume of distribution at steady state)” value ([1]; 0.19 mg/kg vaporized) of the same compound?
A: The value was 8.6 L/kg.

Q: What about the “Vss (volume of distribution at steady state)” value ([1]; 0.76 mg/kg vaporized) of the same compound?
A: The value was 24.4 L/kg.

Q: What about the AUC(0-inf) [1, 8] of the same compound?
A: Its AUC(0-inf) is 0.087 µg·h/mL.

Q: And the CL/F [1, 8]?
A: Its CL/F is 2.3 L/h/kg.

Q: And the Cmax [1, 8]?
A: Its Cmax is 0.0433 µg/mL.

Q: What about the Tmax [1, 8] of the same compound?
A: Its Tmax is 10 min.

Q: And the Vd/F [1, 8]?
A: Its Vd/F is 7.4 L/kg.

Q: What about the half-life [1, 8] of the same compound?
A: Its half-life is 132 min.

Q: And the k el [1, 8]?
A: The k el was 8.33e-05 s⁻¹.

Q: And the AUC(0-inf) [1, 9]?
A: The AUC(0-inf) was 0.0944 µg·h/mL.

Q: What about the CL/F [1, 9] of the same compound?
A: The CL/F was 8.5 L/h/kg.

Q: What about the Cmax [1, 9] of the same compound?
A: Its Cmax is 0.0716 µg/mL.

Q: And the Tmax [1, 9]?
A: The Tmax was 5 min.

Q: What about the Vd/F [1, 9] of the same compound?
A: Its Vd/F is 33 L/kg.

Q: What about the half-life [1, 9] of the same compound?
A: The half-life was 162 min.

Q: What about the k el [1, 9] of the same compound?
A: Its k el is 8.33e-05 s⁻¹.

Q: What about the AUC(0-inf) [1, 10] of the same compound?
A: The AUC(0-inf) was 0.364 µg·h/mL.

Q: What about the CL/F [1, 10] of the same compound?
A: Its CL/F is 5.5 L/h/kg.

Q: What about the Cmax [1, 10] of the same compound?
A: Its Cmax is 0.108 µg/mL.

Q: And the Tmax [1, 10]?
A: The Tmax was 10 min.

Q: What about the Vd/F [1, 10] of the same compound?
A: The Vd/F was 26.9 L/kg.

Q: And the half-life [1, 10]?
A: Its half-life is 204 min.

Q: And the k el [1, 10]?
A: The k el was 5.56e-05 s⁻¹.

Q: And the “fold-change of Cmax values” ([1]; increasing inhaled THC dose from 0.19 mg/kg to 0.76 mg/kg)?
A: The value was 1.6 fold.

Q: What about the “dose at which horizontal locomotion is affected” value (rodents) of the same compound?
A: The value was no less than 15 mg/kg.

Q: And the “plasma concentration Cmax” value ([2]; human clinical study at a similar dose)?
A: The value was 0.07381 ± 0.06309 µg/mL.

Q: What about the “plasma Cmax values across individual subjects” value ([2]; human, 6 subjects given the same dose of THC under the same regime) of the same compound?
A: Its value is 0.07 to 0.28 µg/mL.

Q: And the “mean Cmax of THC” value ([2]; human, acute THC inhalation, whole blood, lowest mean across studies)?
A: Its value is 0.004 µg/mL.

Q: And the “mean Cmax ranges in clinical studies” value ([2]; human, smoked or vaped cannabis at similar doses)?
A: The value was 0.004 to 0.162 µg/mL.

Q: Which “Cmax (maximum serum concentration)” value [1, 5] does the source give for `CCCCCc1cc(O)c2c(c1)OC(C)(C)C1CCC(C(=O)O)=CC21` (stereo not shown) [THC-COOH, 11-nor-9-carboxy-delta-9-tetrahydrocannabinol] here?
A: Its value is 0.0209 ± 0.0041 µg/mL.

Q: What about the “Cmax (maximum serum concentration)” value [1, 6] of the same compound?
A: Its value is 0.0199 ± 0.0022 µg/mL.

Q: And the “Cmax (maximum serum concentration)” value [1, 7]?
A: The value was 0.087 ± 0.0218 µg/mL.

Q: What about the “time detectable in the bloodstream after administration” value ([2]; humans) of the same compound?
A: Its value is no less than 7 days.
